Test results from ChEMBL document CHEMBL3525900, “Pharmacokinetics, distribution, and metabolism of [14C]sunitinib in rats, monkeys, and humans” (Drug Metab Dispos, 2012).

Columns and labels:
[1] = Drug concentration in female albino rat uveal tract assessed as radioactivity per gram of tissue at 20 mg/kg administered as single dose via gastric gavage measured after 24 hrs by autoradiographic analysis; type: ADME, organism-based; set-up: dose 20 mg/kg, dosed compound name [14C]Sunitinib; details: in vivo, po
[2] = system: Spleen; assay: Drug concentration in female Lister Hooded pigmented rat spleen assessed as radioactivity per gram of tissue at 20 mg/kg administered as single dose via gastric gavage measured after 72 hrs by autoradiographic analysis; type: ADME, organism-based; set-up: dose 20 mg/kg, dosed compound name [14C]Sunitinib; details: in vivo, po
Summary of the method: (§1)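 Lister Hooded (pigmented) rats, ca 7-8 weeks old, acclimated 7 days, given [14C]sunitinib L-malate by gastric gavage at 20 mg/kg (15 mg freebase/kg, 100 µCi/kg). One male and one female killed by CO2 at 24, 72, 168 and 336 h. Carcasses frozen in solid CO2/hexane and embedded in frozen cellulose. 30 µm sagittal cryosections were freeze-dried. Tissue radioactivity measured by quantitative whole-body autoradiography against calibration standards, with background subtracted.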

[3] = system: Thymus; assay: Drug concentration in male albino rat thymus assessed as radioactivity per gram of tissue at 20 mg/kg administered as single dose via gastric gavage measured after 3 hrs by autoradiographic analysis; type: ADME, organism-based; set-up: dose 20 mg/kg, dosed compound name [14C]Sunitinib; details: in vivo, po
[4] = system: Pancreas; assay: Drug concentration in male Lister Hooded pigmented rat pancreas assessed as radioactivity per gram of tissue at 20 mg/kg administered as single dose via gastric gavage measured after 168 hrs by autoradiographic analysis; type: ADME, organism-based; set-up: dose 20 mg/kg, dosed compound name [14C]Sunitinib; details: in vivo, po
[5] = Drug concentration in male albino rat bladder assessed as radioactivity per gram of tissue at 20 mg/kg administered as single dose via gastric gavage measured after 6 hrs by autoradiographic analysis; type: ADME, organism-based, Urinary bladder; set-up: dose 20 mg/kg, dosed compound name [14C]Sunitinib; details: in vivo, po
[6] = Drug concentration in female albino rat skeletal muscle assessed as radioactivity per gram of tissue at 20 mg/kg administered as single dose via gastric gavage measured after 6 hrs by autoradiographic analysis; type: ADME, organism-based; set-up: dose 20 mg/kg, dosed compound name [14C]Sunitinib; details: in vivo, po
[7] = Drug concentration in male albino rat testis assessed as radioactivity per gram of tissue at 20 mg/kg administered as single dose via gastric gavage measured after 168 hrs by autoradiographic analysis; type: ADME, organism-based; set-up: dose 20 mg/kg, dosed compound name [14C]Sunitinib; details: in vivo, po
[8] = Drug concentration in male albino rat skeletal muscle assessed as radioactivity per gram of tissue at 20 mg/kg administered as single dose via gastric gavage measured after 24 hrs by autoradiographic analysis; type: ADME, organism-based; set-up: dose 20 mg/kg, dosed compound name [14C]Sunitinib; details: in vivo, po
[9] = system: Small intestine; assay: Drug concentration in male albino rat small intestine assessed as radioactivity per gram of tissue at 20 mg/kg administered as single dose via gastric gavage measured after 72 hrs by autoradiographic analysis; type: ADME, organism-based; set-up: dose 20 mg/kg, dosed compound name [14C]Sunitinib; details: in vivo, po
[10] = system: Spleen; assay: Drug concentration in female Lister Hooded pigmented rat spleen assessed as radioactivity per gram of tissue at 20 mg/kg administered as single dose via gastric gavage measured after 24 hrs by autoradiographic analysis; type: ADME, organism-based; set-up: dose 20 mg/kg, dosed compound name [14C]Sunitinib; details: in vivo, po; summary of the method: as §1
[11] = system: Heart; assay: Drug concentration in male albino rat heart assessed as radioactivity per gram of tissue at 20 mg/kg administered as single dose via gastric gavage measured after 6 hrs by autoradiographic analysis; type: ADME, organism-based; set-up: dose 20 mg/kg, dosed compound name [14C]Sunitinib; details: in vivo, po
[12] = system: Kidney; assay: Drug concentration in female albino rat kidney assessed as radioactivity per gram of tissue at 20 mg/kg administered as single dose via gastric gavage measured after 3 hrs by autoradiographic analysis; type: ADME, organism-based; set-up: dose 20 mg/kg, dosed compound name [14C]Sunitinib; details: in vivo, po
Summary of the method: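 Sprague Dawley albino rats, ca 7-8 weeks old, dosed once by gastric gavage with [14C]sunitinib L-malate (15 mg freebase/kg, 100 µCi/kg). One male and one female killed by CO2 at 3, 6, 24, 72 and 168 h. Carcasses frozen in solid CO2/hexane, embedded and cut into 30 µm sagittal sections, then freeze-dried. Radioactivity quantified by whole-body autoradiography against standards by regression, background subtracted.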

[13] = system: Liver; assay: Drug concentration in male Lister Hooded pigmented rat liver assessed as radioactivity per gram of tissue at 20 mg/kg administered as single dose via gastric gavage measured after 24 hrs by autoradiographic analysis; type: ADME, organism-based; set-up: dose 20 mg/kg, dosed compound name [14C]Sunitinib; details: in vivo, po
[14] = system: Adrenal; assay: Drug concentration in male albino rat adrenal assessed as radioactivity per gram of tissue at 20 mg/kg administered as single dose via gastric gavage measured after 6 hrs by autoradiographic analysis; type: ADME, organism-based; set-up: dose 20 mg/kg, dosed compound name [14C]Sunitinib; details: in vivo, po
[15] = Drug recovery in feces of male cynomolgus monkey at 6 mg/kg, po administered as single dose during 0 to 336 hrs by liquid scintillation counting; type: ADME, organism-based, Macaca fascicularis; set-up: dose 6 mg/kg, dosed compound name [14C]Sunitinib, route oral; details: in vivo
[16] = Drug concentration in male albino rat eye assessed as radioactivity per gram of tissue at 20 mg/kg administered as single dose via gastric gavage measured after 24 hrs by autoradiographic analysis; type: ADME, organism-based; set-up: dose 20 mg/kg, dosed compound name [14C]Sunitinib; details: in vivo, po
[17] = system: Small intestine; assay: Drug concentration in female Lister Hooded pigmented rat small intestine assessed as radioactivity per gram of tissue at 20 mg/kg administered as single dose via gastric gavage measured after 24 hrs by autoradiographic analysis; type: ADME, organism-based; set-up: dose 20 mg/kg, dosed compound name [14C]Sunitinib; details: in vivo, po; summary of the method: as §1
[18] = system: Homo sapiens; assay: Cmax as total radioactivity in human plasma at 50 mg, po administered as single dose measured up to 24 hrs by LC/MS/MS analysis; type: ADME, organism-based; set-up: dose 50 mg, dosed compound name [14C]Sunitinib, route oral; details: in vivo
Summary of the method: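 Open-label phase I study in 8 subjects given one 50 mg oral dose of [14C]sunitinib (100 µCi). Plasma total radioactivity was counted by scintillation on triplicate 0.25 mL aliquots. Sunitinib was quantified by LC-MS-MS. Noncompartmental analysis: Cmax read directly, terminal t½ = ln(2)/slope of the log-concentration regression, AUC by linear trapezoidal rule to the last detectable concentration.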

[19] = system: Brain; assay: Drug concentration in female albino rat brain assessed as radioactivity per gram of tissue at 20 mg/kg administered as single dose via gastric gavage measured after 24 hrs by autoradiographic analysis; type: ADME, organism-based; set-up: dose 20 mg/kg, dosed compound name [14C]Sunitinib; details: in vivo, po
Summary of the method: (§2)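 Sprague Dawley (albino) rats, ca 7-8 weeks old, received a single gastric-gavage dose of [14C]sunitinib L-malate at 20 mg/kg (15 mg freebase/kg, 100 µCi/kg). One animal per sex killed by CO2 at 3, 6, 24, 72 and 168 h, then frozen in CO2/hexane. 30 µm sagittal sections were cut and freeze-dried. Radioactivity per gram quantified by whole-body autoradiography using regression against standards. LOQ 0.04–0.06 µg freebase equiv/g.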

[20] = system: Stomach; assay: Drug concentration in male albino rat stomach assessed as radioactivity per gram of tissue at 20 mg/kg administered as single dose via gastric gavage measured after 6 hrs by autoradiographic analysis; type: ADME, organism-based; set-up: dose 20 mg/kg, dosed compound name [14C]Sunitinib; details: in vivo, po
[21] = system: Spleen; assay: Drug concentration in female albino rat spleen assessed as radioactivity per gram of tissue at 20 mg/kg administered as single dose via gastric gavage measured after 3 hrs by autoradiographic analysis; type: ADME, organism-based; set-up: dose 20 mg/kg, dosed compound name [14C]Sunitinib; details: in vivo, po
[22] = system: Large intestine; assay: Drug concentration in male albino rat large intestine assessed as radioactivity per gram of tissue at 20 mg/kg administered as single dose via gastric gavage measured after 6 hrs by autoradiographic analysis; type: ADME, organism-based; set-up: dose 20 mg/kg, dosed compound name [14C]Sunitinib; details: in vivo, po
[23] = Drug concentration in female Lister Hooded pigmented rat eye assessed as radioactivity per gram of tissue at 20 mg/kg administered as single dose via gastric gavage measured after 24 hrs by autoradiographic analysis; type: ADME, organism-based; set-up: dose 20 mg/kg, dosed compound name [14C]Sunitinib; details: in vivo, po; summary of the method: as §1
[24] = system: Blood; assay: Drug concentration in male albino rat blood assessed as radioactivity per gram of tissue at 20 mg/kg administered as single dose via gastric gavage measured after 24 hrs by autoradiographic analysis; type: ADME, organism-based; set-up: dose 20 mg/kg, dosed compound name [14C]Sunitinib; details: in vivo, po
[25] = Drug recovery in urine of male cynomolgus monkey at 6 mg/kg, po administered as single dose during 0 to 336 hrs by liquid scintillation counting; type: ADME, organism-based, Macaca fascicularis; set-up: dose 6 mg/kg, dosed compound name [14C]Sunitinib, route oral; details: in vivo
[26] = Drug concentration in female albino rat bone marrow assessed as radioactivity per gram of tissue at 20 mg/kg administered as single dose via gastric gavage measured after 6 hrs by autoradiographic analysis; type: ADME, organism-based; set-up: dose 20 mg/kg, dosed compound name [14C]Sunitinib; details: in vivo, po; summary of the method: as §2
[27] = system: Kidney; assay: Drug concentration in male Lister Hooded pigmented rat kidney assessed as radioactivity per gram of tissue at 20 mg/kg administered as single dose via gastric gavage measured after 168 hrs by autoradiographic analysis; type: ADME, organism-based; set-up: dose 20 mg/kg, dosed compound name [14C]Sunitinib; details: in vivo, po
[28] = system: Small intestine; assay: Drug concentration in male albino rat small intestine assessed as radioactivity per gram of tissue at 20 mg/kg administered as single dose via gastric gavage measured after 3 hrs by autoradiographic analysis; type: ADME, organism-based; set-up: dose 20 mg/kg, dosed compound name [14C]Sunitinib; details: in vivo, po

CCN(CC)CCNC(=O)c1c(C)[nH]c(/[14CH]=C2\C(=O)Nc3ccc(F)cc32)c1C.O=C(O)C[C@H](O)C(=O)O
Radiolabel recovery [1]: 0.61 ugequiv | Radiolabel recovery [2]: 0.23 ugequiv | Radiolabel recovery [3]: 6.89 ugequiv | Radiolabel recovery [4]: 0.06 ugequiv | Radiolabel recovery [5]: 2.56 ugequiv | Radiolabel recovery [6]: 3.33 ugequiv | Radiolabel recovery [7]: 0.3 ugequiv | Radiolabel recovery [8]: 0.16 ugequiv | Radiolabel recovery [9]: 0.15 ugequiv | Radiolabel recovery [10]: 2.79 ugequiv | Radiolabel recovery [11]: 4.61 ugequiv | Radiolabel recovery [12]: 16.11 ugequiv | Radiolabel recovery [13]: 2.09 ugequiv | Radiolabel recovery [14]: 13.57 ugequiv | Radiolabel recovery [15]: 87.3% | Radiolabel recovery [16]: 0.08 ugequiv | Radiolabel recovery [17]: 1.16 ugequiv | Cmax [18]: 67.4 ngequiv/ml | Radiolabel recovery [19]: 0.07 ugequiv | Radiolabel recovery [20]: 9.3 ugequiv | Radiolabel recovery [21]: 30.72 ugequiv | Radiolabel recovery [22]: 5.38 ugequiv | Radiolabel recovery [23]: 31.8 ugequiv | Radiolabel recovery [24]: 0.07 ugequiv | Radiolabel recovery [25]: 4.8% | Radiolabel recovery [26]: 7.51 ugequiv | Radiolabel recovery [27]: 0.06 ugequiv | Radiolabel recovery [28]: 8.91 ugequiv
